The record followed here is ChEMBL document CHEMBL1153554, “Mechanisms by which the G333D mutation in human immunodeficiency virus type 1 Reverse transcriptase facilitates dual resistance to zidovudine and lamivudine” (Antimicrob Agents Chemother, 2008).

Each structure is given as a SMILES string. pKd: −log10 of the molar value. The source made the active and inactive calls. The calls are words filed in the database; no cut-off is given here.

Experiment [1] has as its system Human immunodeficiency virus type 1 reverse transcriptase (Human immunodeficiency virus 1), Q72547 [M184V]. Description: Binding affinity to HIV1 LAI reverse transcriptase M184V mutant assessed as ATP-mediated excision of zidovudine-monophosphate from chain terminated RNA/DNA template/primer duplex at 100 uM. Summed up:
(§1)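 The AZT-MP-terminated ³²P-P20 primer was annealed to a 35-nt RNA template (T35). 200 nM active-site RT with 20 nM T/P in 50 mM Tris-HCl pH 8.0, 50 mM KCl. Started with 3.0 mM ATP and 10 mM MgCl₂. Timed aliquots were quenched and separated on denaturing urea-PAGE, then phosphorimaged.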

Experiment [2] deals with Human immunodeficiency virus type 1 reverse transcriptase (Human immunodeficiency virus 1), Q72547 [M41L,L210W,T215Y]. The experiment can be described thus: Binding affinity to 200 nM HIV1 LAI reverse transcriptase M41L/L210W/T215Y mutant assessed as ATP-mediated excision of zidovudine-monophosphate from chain terminated DNA/DNA template/primer duplex at 100 uM. Summed up: (§2)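 Primer P20 (5′-³²P) on DNA template T57 was chain-terminated with WT RT and 100 μM AZT-TP (30 min, 37°C), gel-purified and reannealed. 200 nM active-site RT with 20 nM terminated T/P in 50 mM Tris-HCl pH 8.0, 50 mM KCl. Started with 3.0 mM ATP, 10 mM MgCl₂, 1 μM TTP and 5 μM ddCTP. Timed aliquots were run on 7 M urea-16% PAGE and phosphorimaged.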

Experiment [3] deals with Human immunodeficiency virus type 1 reverse transcriptase (Human immunodeficiency virus 1, UniProt Q72547, M184V). The experiment can be described thus: Binding affinity to HIV1 LAI reverse transcriptase M184V mutant assessed as ATP-mediated excision of zidovudine-monophosphate terminated DNA/DNA template/primer duplex chain at 100 uM by gel shift mobility assay. Summed up: (§3)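 Native 4% PAGE in Tris-acetate pH 8.0 with 1 mM EDTA, 30 min at 100 V, room temperature. The shifted band was taken as a 1:1 RT-T/P complex to give Kd. Mean ± SD of three experiments.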

Experiment [4] concerns the target Human immunodeficiency virus type 1 reverse transcriptase (Human immunodeficiency virus 1, UniProt Q72547). The experiment can be described thus: Binding affinity to wild type HIV1 LAI reverse transcriptase assessed as ATP-mediated excision of zidovudine-monophosphate terminated DNA/DNA template/primer duplex chain at 100 uM by gel shift mobility assay. Summed up: as §3
(In general: A gel shift assay detects complexes by their altered migration in electrophoresis.)

Experiment [5] relates to Human immunodeficiency virus type 1 reverse transcriptase (Human immunodeficiency virus 1), Q72547 [M41L,L210W,T215Y,M184V]. The experiment can be described thus: Binding affinity to 200 nM HIV1 LAI reverse transcriptase M41L/L210W/T215Y/M184V mutant assessed as ATP-mediated excision of zidovudine-monophosphate from chain terminated DNA/DNA template/primer duplex at 100 uM. Summed up:
as §2

Experiment [6] deals with Human immunodeficiency virus type 1 reverse transcriptase (Human immunodeficiency virus 1, UniProt Q72547, L210W/M184V/M41L/T215Y). Description: Binding affinity to HIV1 LAI reverse transcriptase M41L/L210W/T215Y/M184V mutant assessed as ATP-mediated excision of zidovudine-monophosphate terminated DNA/DNA template/primer duplex chain at 100 uM by gel shift mobility assay. Summed up:
as §3

Experiment [7] has as its system Human immunodeficiency virus 1. Description: Selectivity ratio of Kd for excision of zidovudine-monophosphate from chain terminated DNA/DNA template/primer duplex in 200 nM HIV1 LAI reverse transcriptase M41L/L210W/T215Y mutant to Kd for excision of zidovudine-monophosphate from chain terminated DNA/DNA template/primer duplex in 200 nM wild type HIV1 LAI reverse transcriptase by gel shift mobility assay.

Experiment [8] concerns Human immunodeficiency virus type 1 reverse transcriptase (Human immunodeficiency virus 1), Q72547 [M184V]. Description: Binding affinity to 200 nM HIV1 LAI reverse transcriptase M184V mutant assessed as ATP-mediated excision of zidovudine-monophosphate from chain terminated DNA/DNA template/primer duplex at 100 uM. Summed up: as §2
In experiment [9] the test system is Human immunodeficiency virus 1. The experiment can be described thus: Binding affinity to 200 nM HIV1 LAI reverse transcriptase M41L/L210W/T215Y/M184V/G333D mutant assessed as ATP-mediated excision of zidovudine-monophosphate from chain terminated DNA/DNA template/primer duplex at 100 uM. Summed up:
as §2

In experiment [10] the test system is Human immunodeficiency virus 1. The experiment can be described thus: Selectivity ratio of Kd for excision of zidovudine-monophosphate terminated DNA/DNA template/primer duplex chain in HIV1 LAI reverse transcriptase M41L/L210W/T215Y/M184V mutant to Kd for excision of zidovudine-monophosphate terminated DNA/DNA template/primer duplex chain in wild type HIV1 LAI reverse transcriptase by gel shift mobility assay.

For experiment [11], the system named is Human immunodeficiency virus 1. Description: Selectivity ratio of Kd for excision of zidovudine-monophosphate from chain terminated DNA/DNA template/primer duplex in HIV1 LAI reverse transcriptase M41L/L210W/T215Y/K65R/G333D mutant to Kd for excision of zidovudine-monophosphate from chain terminated DNA/DNA template/primer duplex in wild type HIV1 LAI reverse transcriptase by gel shift mobility assay.

Experiment [12] can be described thus: Binding affinity to HIV1 LAI reverse transcriptase M41L/L210W/T215Y/M184V/G333D mutant assessed as ATP-mediated excision of zidovudine-monophosphate terminated DNA/DNA template/primer duplex chain at 100 uM by gel shift mobility assay. Also on record: species or system Human immunodeficiency virus 1. Summed up:
as §3

Experiment [13] relates to Human immunodeficiency virus type 1 reverse transcriptase (Human immunodeficiency virus 1), Q72547 [M41L,L210W,T215Y]. The experiment can be described thus: Binding affinity to HIV1 LAI reverse transcriptase M41L/L210W/T215Y mutant assessed as ATP-mediated excision of zidovudine-monophosphate from chain terminated RNA/DNA template/primer duplex. Summed up:
as §1

Experiment [14] concerns the target Human immunodeficiency virus type 1 reverse transcriptase (Human immunodeficiency virus 1) (UniProt Q72547). Description: Binding affinity to wild type HIV1 LAI reverse transcriptase assessed as ATP-mediated excision of zidovudine-monophosphate from chain terminated RNA/DNA template/primer duplex. Summed up: as §1
Experiment [15] deals with Human immunodeficiency virus 1. The experiment can be described thus: Selectivity ratio of Kd for excision of zidovudine-monophosphate terminated DNA/DNA template/primer duplex chain in HIV1 LAI reverse transcriptase M41L/L210W/T215Y/K65R mutant to Kd for excision of zidovudine-monophosphate terminated DNA/DNA template/primer duplex chain in wild type HIV1 LAI reverse transcriptase by gel shift mobility assay.

Experiment [16] addresses Human immunodeficiency virus type 1 reverse transcriptase (Human immunodeficiency virus 1, UniProt Q72547, K65R/L210W/M41L/T215Y). The experiment can be described thus: Binding affinity to HIV1 LAI reverse transcriptase M41L/L210W/T215Y/K65R mutant assessed as ATP-mediated excision of zidovudine-monophosphate terminated DNA/DNA template/primer duplex chain at 100 uM by gel shift mobility assay. Summed up: as §3

Experiment [17] has as its system Human immunodeficiency virus 1. The experiment can be described thus: Selectivity ratio of Kd for excision of zidovudine-monophosphate from chain terminated DNA/DNA template/primer duplex in 200 nM HIV1 LAI reverse transcriptase M41L/L210W/T215Y mutant to Kd for excision of zidovudine-monophosphate from chain terminated DNA/DNA template/primer duplex in 200 nM HIV1 LAI reverse transcriptase M184V mutant by gel shift mobility assay.

Experiment [18] can be described thus: Binding affinity to HIV1 LAI reverse transcriptase M41L/L210W/T215Y/K65R/G333D mutant assessed as ATP-mediated excision of zidovudine-monophosphate terminated DNA/DNA template/primer duplex chain at 100 uM by gel shift mobility assay. Set-up: species or system Human immunodeficiency virus 1. Summed up:
as §3

Experiment [19] deals with Human immunodeficiency virus type 1 reverse transcriptase (Human immunodeficiency virus 1) (UniProt Q72547). The experiment can be described thus: Binding affinity to 200 nM wild type HIV1 LAI reverse transcriptase assessed as ATP-mediated excision of zidovudine-monophosphate from chain terminated DNA/DNA template/primer duplex at 100 uM. Summed up:
as §2

The pKd is −log10 of the Kd, conventionally taken in molar units. On to `Cc1cn([C@H]2C[C@H](N=[N+]=[N-])[C@@H](COP(=O)(O)O)O2)c(=O)[nH]c1=O` [AZIDOTHYMIDINE MONOPHOSPHATE], for which the outcome in [1] and in experiment [14] was inactive. Also, the outcome in experiment [2], in experiment [5], in experiment [8], in experiment [9], in experiment [13] and in experiment [19] was Active. Moreover, the pKd in experiment [3] was 7.11; in experiment [4] it was 7.70; in experiment [6] it was 7.01; in experiment [12] it was 7.34; in [16], 7.69; in experiment [18] it was 7.65. Further, the fold change (FC) in experiment [7] and in experiment [17] was 4 in each case. Further, the Ratio in experiment [10] stood at 5; in experiment [11], 1.1; in experiment [15] it was 1.
